Data as given in publication PMC10671706 (Journal of medicinal chemistry, 2022).
Bridge positions count the residues as written; N and C are the ends. Square brackets hold non-standard residues; d marks the D form. Ends that are not written are not given here. Peptide text beside a SMILES is read from it.

Tests used:
[1] = system: CT26 tumor; experiment: Anti-tumor activity and survival study in CT26 syngeneic Balb/c mouse model; type: in vivo
Summary of the method: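 CT26 cells (~1×10^6) implanted s.c. in the right flank of male and female Balb/c mice. At 200-250 mm3, mice were split into five groups of 4 female + 4 male. Test compound or anti-mouse PD-L1 antibody 0.5 mg/kg i.p. daily, day 10–18; saline i.p. control. Caliper volume = 1/2 × length × width2. RTV = day 18/day 10 volume; TGI on day 18; survival curves.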

[2] = biological target: human PD-1/PD-L1 interaction (Homo sapiens, UniProt Q9NZQ7); experiment: Protein-based PD-1/PD-L1 blocking assay; type: binding; settings: human PD-L1/PD-1 protein interaction
human PD-1/PD-L1 interaction, sequence (Q9NZQ7 19-238 limits assumed): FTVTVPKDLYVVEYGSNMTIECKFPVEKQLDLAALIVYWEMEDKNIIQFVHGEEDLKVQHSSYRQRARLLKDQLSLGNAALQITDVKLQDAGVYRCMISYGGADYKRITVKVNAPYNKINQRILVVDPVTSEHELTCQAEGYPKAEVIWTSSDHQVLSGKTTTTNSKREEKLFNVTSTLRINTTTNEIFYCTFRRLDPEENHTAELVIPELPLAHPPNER

[3] = system: PD-1/PD-L1 complex; settings: cited from earlier work
[4] = system: trypsin; settings: cited from earlier work

CC(=O)N[C@H]1CSSC[C@@H](C(=O)N[C@@H](Cc2c[nH]c3ccccc23)C(=O)N[C@@H](CC(N)=O)C(=O)N[C@@H](CC(C)C)C(=O)N[C@@H](CC(N)=O)C(=O)N[C@H](C(N)=O)[C@@H](C)O)NC(=O)[C@H](Cc2ccc(O)cc2)NC(=O)[C@H](Cc2ccc(O)cc2)NC(=O)[C@H](CO)NC(=O)[C@H](CCCNC(=N)N)NC(=O)[C@H](Cc2c[nH]cn2)NC1=O [C12] (Ac-CHRSYYCWNLNT-NH2; disulfide 1-7; N-terminus and C-terminus assumed)
survival of the mice compared with the saline group ([1]; 0.5 mg/kg intraperitoneally daily): significant improvement in survival | anti-tumor activity (tumor growth) compared with the saline group ([1]; 0.5 mg/kg intraperitoneally daily from day 10 to day 18, CT26 Balb/c mice): significant anti-tumor activity | increase in the blocking efficiency (normalized against the parent peptide CLP-2) ([2]; peptide at 5 μM): ~2 fold

C[C@@H](O)[C@H](NC(=O)N[C@@H](CC(N)=O)c1nc([C@@H](N)CO)no1)C(=O)O [CA-170]
blocking of the formation of the PD-1/PD-L1 complex [3]: could not block the formation of the PD-1/PD-L1 complex

IDR-1018
time to degradation in trypsin [4]: less than 30 min

d(CNLNWTYYSRHC) ([dC][dN][dL][dN][dW][dT][dY][dY][dS][dR][dH][dC]; cysteine pairing not given here; also: retro-inverso) [retro-inverso sequence of the C7 peptide]
blocking efficiency / blocking activity (in words) ([2]; screening at 5 μM normalized against CLP-2): loss of the blocking efficiency
